# ChEMBL document CHEMBL1150418, “Discovery of potent furan piperazine sodium channel blockers for treatment of neuropathic pain” (Bioorg Med Chem, 2008)
# System: Rattus norvegicus
# Assay: Analgesic activity in po dosed Sprague-Dawley rat assessed as attenuation of mechanical allodynia in chung model of neuropathic pain
# Type: functional
# Conditions: not given
row,SMILES,ED50 [µmol/kg]
1,Nc1nnc(-c2cccc(Cl)c2Cl)c(N)n1 [LAMOTRIGINE],47
2,O=C(c1ccc(-c2ccc(Cl)cc2)o1)N1CCN(C2CCCCC2)CC1,37

# Molecular target: T1, Sodium channel protein type 10 subunit alpha (Homo sapiens, UniProt Q9Y5Y9)
# Assay: Inhibition of human recombinant Nav1.8 channel expressed in HEK293 cells at 1 uM by whole cell voltage clamp technique
# Type: cell-based
# Conditions: not given
# In short: (§1)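 HEK293 cells stably expressing recombinant human sodium channels, grown in high-glucose DMEM, 10% FBS, 2 mM sodium pyruvate, G418. Whole-cell voltage clamp; pipettes 0.8–2.5 MΩ; internal (mM) 135 CsF, 10 CsCl, 5 EGTA, 5 NaCl, 10 HEPES, pH 7.3 with CsOH. Holding pre-pulse set at midpoint of steady-state inactivation for each subtype.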
# Target sequence in this assay (Q9Y5Y9 whole entry, looked up): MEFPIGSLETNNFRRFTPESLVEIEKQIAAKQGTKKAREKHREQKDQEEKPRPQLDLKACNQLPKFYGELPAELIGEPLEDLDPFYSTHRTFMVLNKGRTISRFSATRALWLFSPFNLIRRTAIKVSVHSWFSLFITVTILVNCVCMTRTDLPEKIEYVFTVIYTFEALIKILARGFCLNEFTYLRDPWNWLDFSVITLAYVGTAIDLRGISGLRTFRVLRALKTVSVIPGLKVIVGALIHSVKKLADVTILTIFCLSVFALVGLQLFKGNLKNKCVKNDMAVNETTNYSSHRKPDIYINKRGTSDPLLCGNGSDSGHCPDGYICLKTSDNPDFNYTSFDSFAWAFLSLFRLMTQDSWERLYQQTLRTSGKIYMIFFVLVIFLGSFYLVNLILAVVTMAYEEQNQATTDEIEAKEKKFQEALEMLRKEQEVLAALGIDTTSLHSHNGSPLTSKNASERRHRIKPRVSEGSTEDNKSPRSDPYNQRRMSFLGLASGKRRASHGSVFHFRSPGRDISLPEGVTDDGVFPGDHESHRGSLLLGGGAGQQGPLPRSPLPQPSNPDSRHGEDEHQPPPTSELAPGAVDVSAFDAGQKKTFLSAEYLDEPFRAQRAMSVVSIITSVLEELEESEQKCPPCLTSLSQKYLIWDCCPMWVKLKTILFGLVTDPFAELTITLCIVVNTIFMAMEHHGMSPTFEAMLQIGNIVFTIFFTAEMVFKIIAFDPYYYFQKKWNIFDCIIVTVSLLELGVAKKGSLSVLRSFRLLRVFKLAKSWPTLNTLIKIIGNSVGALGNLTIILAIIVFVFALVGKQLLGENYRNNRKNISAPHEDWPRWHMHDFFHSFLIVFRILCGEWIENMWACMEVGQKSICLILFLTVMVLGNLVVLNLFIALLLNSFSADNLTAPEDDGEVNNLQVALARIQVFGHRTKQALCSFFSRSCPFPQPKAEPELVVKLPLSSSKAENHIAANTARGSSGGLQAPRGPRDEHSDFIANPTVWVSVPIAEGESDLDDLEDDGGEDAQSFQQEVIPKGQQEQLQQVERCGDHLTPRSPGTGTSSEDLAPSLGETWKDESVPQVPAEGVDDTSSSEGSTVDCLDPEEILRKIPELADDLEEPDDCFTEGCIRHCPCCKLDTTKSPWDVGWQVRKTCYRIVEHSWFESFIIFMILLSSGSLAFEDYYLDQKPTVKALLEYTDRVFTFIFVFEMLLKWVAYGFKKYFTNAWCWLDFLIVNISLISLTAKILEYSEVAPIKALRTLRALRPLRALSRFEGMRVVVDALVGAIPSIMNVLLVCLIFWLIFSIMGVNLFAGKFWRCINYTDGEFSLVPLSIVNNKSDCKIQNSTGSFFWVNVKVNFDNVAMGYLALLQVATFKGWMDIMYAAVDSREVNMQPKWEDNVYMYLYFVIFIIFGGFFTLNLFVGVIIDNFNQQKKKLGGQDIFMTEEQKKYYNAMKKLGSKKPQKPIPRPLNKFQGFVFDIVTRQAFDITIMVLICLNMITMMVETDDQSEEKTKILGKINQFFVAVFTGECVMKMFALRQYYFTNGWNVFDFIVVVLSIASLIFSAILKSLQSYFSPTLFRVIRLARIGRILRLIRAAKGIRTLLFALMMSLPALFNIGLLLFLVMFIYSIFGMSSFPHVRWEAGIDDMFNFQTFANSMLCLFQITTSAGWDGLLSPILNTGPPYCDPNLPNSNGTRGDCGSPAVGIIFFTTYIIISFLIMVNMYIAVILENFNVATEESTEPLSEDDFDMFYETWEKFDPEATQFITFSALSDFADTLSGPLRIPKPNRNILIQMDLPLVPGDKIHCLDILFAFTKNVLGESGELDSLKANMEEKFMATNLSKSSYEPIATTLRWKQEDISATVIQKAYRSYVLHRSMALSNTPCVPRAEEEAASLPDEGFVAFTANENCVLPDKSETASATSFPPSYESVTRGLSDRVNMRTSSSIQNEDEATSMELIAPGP
row,inhibition [%],SMILES
1,80,O=C(c1ccc(-c2cccc(Cl)c2)o1)N1CCN(C2CCCCC2)CC1
2,93,O=C(c1ccc(-c2ccc(Oc3ccccc3)cc2)o1)N1CCNCC1
3,65,CN(C)c1ccc(-c2ccc(C(=O)N3CCN(C4CCCCC4)CC3)o2)cc1

# System: Rattus norvegicus
# Assay: Analgesic activity in po dosed Sprague-Dawley rat by rotarod test
# Type: functional
# Conditions: not given
# In short: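 Accelerating rotorod: after 30-min acclimation, rats placed on 9-cm rod ramping 0–20 rpm over 60 s; latency to fall recorded, maximum 60 s; three training sessions per rat. Groups of at least six rats; mean ± SEM.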
row,SMILES,ED50 [µmol/kg]
1,Nc1nnc(-c2cccc(Cl)c2Cl)c(N)n1 [LAMOTRIGINE],> 390
2,O=C(c1ccc(-c2ccc(Cl)cc2)o1)N1CCN(C2CCCCC2)CC1,> 300

# System: Rattus norvegicus
# Assay: Analgesic activity in po dosed Sprague-Dawley rat by edge test
# Type: functional
# Conditions: not given
# In short: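 Balance test: rats placed on 0.5-cm-thick edges of a 40 × 40 × 36 cm plexiglass box, must pull up onto the edge and avoid falling; cut-off 2 min. Groups of at least six rats.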
row,SMILES,ED50 [µmol/kg]
1,Nc1nnc(-c2cccc(Cl)c2Cl)c(N)n1 [LAMOTRIGINE],> 390
2,O=C(c1ccc(-c2ccc(Cl)cc2)o1)N1CCN(C2CCCCC2)CC1,> 300

# Molecular target: T1, Sodium channel protein type 10 subunit alpha
# Assay: Inhibition of human recombinant Nav1.8 channel expressed in HEK293 cells by whole cell voltage clamp technique
# Type: cell-based
# Conditions: not given
# In short: as §1
# Target sequence in this assay (Q9Y5Y9 whole entry): as the sequence (Q9Y5Y9 whole entry, looked up) above
row,IC50 [nM],SMILES
1,300,O=C(c1ccc(-c2ccc(Cl)cc2)o1)N1CCN(C2CCCCC2)CC1
2,1000,C[C@@H](NC(=O)c1ccc(-c2ccc(Cl)cc2)o1)C(=O)N1CCN(CCCOc2ccc(C(=O)C3CC3)cc2)CC1

row,SMILES,IC50 [nM]
1,Nc1nnc(-c2cccc(Cl)c2Cl)c(N)n1 [LAMOTRIGINE],96000

# Molecular target: Sodium channel protein type 10 subunit alpha (Rattus norvegicus) (UniProt Q62968)
# Assay: Blockade of Nav1.8 channel in rat dorsal root ganglion neurons assessed as inhibition of TTX-R current at 1 uM by whole cell patch clamp technique
# Type: tissue-based
# Conditions: not given
# In short: (§2)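 Whole-cell voltage clamp of TTX-resistant currents in dissociated rat DRG neurons. Pipette (mM): CsF 135, NaCl 5, CsCl 10, EGTA 5, HEPES 10, pH 7.2. Bath (mM): NaCl 22, choline Cl 110, CaCl2 1.8, MgCl2 0.8, HEPES 10, glucose 5, pH 7.4. Inactivated-state protocol with pre-pulse at V1/2 (−40 mV). Mean ± SEM of two to six determinations.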
# Sequence of Sodium channel protein type 10 subunit alpha (Rattus norvegicus) (Q62968 whole entry, looked up): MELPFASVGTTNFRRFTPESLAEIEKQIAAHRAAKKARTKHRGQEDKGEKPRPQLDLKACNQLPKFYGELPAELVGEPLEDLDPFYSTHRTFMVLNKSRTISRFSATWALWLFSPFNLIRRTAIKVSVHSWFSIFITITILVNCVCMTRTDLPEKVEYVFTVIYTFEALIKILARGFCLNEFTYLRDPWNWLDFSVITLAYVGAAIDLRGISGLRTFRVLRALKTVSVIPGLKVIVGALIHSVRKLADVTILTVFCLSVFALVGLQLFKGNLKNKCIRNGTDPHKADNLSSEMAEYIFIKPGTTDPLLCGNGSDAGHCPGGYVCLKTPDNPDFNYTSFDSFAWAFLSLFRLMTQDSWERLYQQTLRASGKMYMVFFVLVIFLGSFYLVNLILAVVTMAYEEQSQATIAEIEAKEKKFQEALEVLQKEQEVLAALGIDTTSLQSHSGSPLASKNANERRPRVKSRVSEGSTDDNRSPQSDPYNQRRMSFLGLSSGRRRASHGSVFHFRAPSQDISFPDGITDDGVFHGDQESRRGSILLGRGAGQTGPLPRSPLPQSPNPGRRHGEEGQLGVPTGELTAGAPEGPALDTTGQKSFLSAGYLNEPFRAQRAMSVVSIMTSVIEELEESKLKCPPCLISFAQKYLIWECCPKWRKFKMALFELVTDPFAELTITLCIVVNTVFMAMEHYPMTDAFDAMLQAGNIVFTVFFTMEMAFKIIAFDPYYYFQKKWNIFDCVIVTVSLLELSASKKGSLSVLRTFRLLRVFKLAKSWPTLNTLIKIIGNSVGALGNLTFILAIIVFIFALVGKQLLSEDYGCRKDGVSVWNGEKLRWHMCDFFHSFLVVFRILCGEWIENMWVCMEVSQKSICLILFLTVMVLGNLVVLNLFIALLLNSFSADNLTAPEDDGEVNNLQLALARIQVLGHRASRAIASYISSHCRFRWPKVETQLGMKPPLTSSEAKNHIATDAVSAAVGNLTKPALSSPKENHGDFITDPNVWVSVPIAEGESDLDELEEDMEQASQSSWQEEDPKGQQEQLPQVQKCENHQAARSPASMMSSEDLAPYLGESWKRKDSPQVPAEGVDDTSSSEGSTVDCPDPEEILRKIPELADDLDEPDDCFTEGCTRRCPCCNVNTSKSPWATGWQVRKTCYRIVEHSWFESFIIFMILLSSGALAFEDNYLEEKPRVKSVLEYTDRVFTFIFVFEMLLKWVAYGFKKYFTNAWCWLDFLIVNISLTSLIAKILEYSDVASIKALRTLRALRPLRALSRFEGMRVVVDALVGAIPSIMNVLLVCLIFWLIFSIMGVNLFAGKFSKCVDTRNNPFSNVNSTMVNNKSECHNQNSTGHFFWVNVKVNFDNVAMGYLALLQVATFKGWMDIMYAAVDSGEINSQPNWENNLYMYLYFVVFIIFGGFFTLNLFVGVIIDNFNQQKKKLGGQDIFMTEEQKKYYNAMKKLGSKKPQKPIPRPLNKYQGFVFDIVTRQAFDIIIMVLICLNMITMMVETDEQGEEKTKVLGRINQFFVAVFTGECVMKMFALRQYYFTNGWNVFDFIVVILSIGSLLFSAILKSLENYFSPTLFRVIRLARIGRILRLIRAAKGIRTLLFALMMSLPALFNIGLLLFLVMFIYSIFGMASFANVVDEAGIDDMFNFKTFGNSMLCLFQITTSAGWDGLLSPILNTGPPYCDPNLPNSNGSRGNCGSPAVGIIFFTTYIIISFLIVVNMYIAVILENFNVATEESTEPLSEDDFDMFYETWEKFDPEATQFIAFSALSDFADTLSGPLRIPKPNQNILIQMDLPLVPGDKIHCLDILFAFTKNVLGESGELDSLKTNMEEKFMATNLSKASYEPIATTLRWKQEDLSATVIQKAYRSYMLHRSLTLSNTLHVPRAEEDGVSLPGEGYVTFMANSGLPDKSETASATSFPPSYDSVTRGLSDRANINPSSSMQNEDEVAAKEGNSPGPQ
row,inhibition [%],SMILES
1,56,O=C(c1ccc(-c2ccc(Oc3ccccc3)cc2)o1)N1CCNCC1

# Molecular target: T1, Sodium channel protein type 10 subunit alpha
# Assay: Inhibition of human recombinant Nav1.8 channel expressed in HEK293 cells at 0.3 uM by whole cell voltage clamp technique
# Type: cell-based
# Conditions: not given
# In short: as §1
# Target sequence in this assay (Q9Y5Y9 whole entry, looked up): as the sequence (Q9Y5Y9 whole entry, looked up) above
row,inhibition [%],SMILES
1,58,O=C(c1ccc(-c2ccc(Cl)cc2)o1)N1CCN(C2CCCCC2)CC1

# System: Rattus norvegicus
# Assay: Effect on locomotor activity in po dosed Sprague-Dawley rat
# Type: functional
# Conditions: not given
# In short: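 Open-field locomotor activity recorded with photobeam activity monitors during the light cycle; groups of at least six rats, mean ± SEM.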
row,SMILES,ED50 [µmol/kg]
1,Nc1nnc(-c2cccc(Cl)c2Cl)c(N)n1 [LAMOTRIGINE],> 390
2,O=C(c1ccc(-c2ccc(Cl)cc2)o1)N1CCN(C2CCCCC2)CC1,> 300

# System: not listed separately
# Assay: Ratio of drug level in brain to plasma in Sprague-Dawley rat
# Type: ADME
# Conditions: Sprague-Dawley, brain and plasma
row,Kp,SMILES
1,9,O=C(c1ccc(-c2ccc(Cl)cc2)o1)N1CCN(C2CCCCC2)CC1

# Same assay, conditions: brain
row,SMILES,Ratio
1,Nc1nnc(-c2cccc(Cl)c2Cl)c(N)n1 [LAMOTRIGINE],26

# Molecular target: Sodium channel protein type 2 subunit alpha (Homo sapiens, UniProt Q99250)
# Assay: Inhibition of human recombinant Nav1.2 channel expressed in HEK293 cells by whole cell voltage clamp technique
# Type: cell-based
# Conditions: not given
# In short: (§3)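 HEK293 cells stably expressing recombinant human sodium channels, grown in high-glucose DMEM, 10% FBS, 2 mM sodium pyruvate, G418. Holding pre-pulse set at midpoint of steady-state inactivation for each subtype.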
row,SMILES,IC50 [µM]
1,Nc1nnc(-c2cccc(Cl)c2Cl)c(N)n1 [LAMOTRIGINE],10
2,O=C(c1ccc(-c2ccc(Cl)cc2)o1)N1CCN(C2CCCCC2)CC1,0.35

# System: not listed separately
# Assay: Oral bioavailability in Sprague-Dawley rat at 10 mg/kg
# Type: ADME, organism-based
# Conditions: in vivo
# In short: (§4)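 Rat pharmacokinetics after administration at 10 mg/kg in 10% DMSO/PEG400.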
row,SMILES,bioavailability [%]
1,Nc1nnc(-c2cccc(Cl)c2Cl)c(N)n1 [LAMOTRIGINE],79
2,O=C(c1ccc(-c2ccc(Cl)cc2)o1)N1CCN(C2CCCCC2)CC1,48

# System: not listed separately
# Assay: Volume of distribution at steady state in Sprague-Dawley rat at 10 mg/kg
# Type: ADME, organism-based
# Parameters: dose 10 mg/kg
# Conditions: in vivo, read-out: Vdss
# In short: as §4
row,SMILES,Vd [L/kg]
1,Nc1nnc(-c2cccc(Cl)c2Cl)c(N)n1 [LAMOTRIGINE],0.98
2,O=C(c1ccc(-c2ccc(Cl)cc2)o1)N1CCN(C2CCCCC2)CC1,7.8

# Molecular target: Sodium channel protein type 10 subunit alpha (Rattus norvegicus) (UniProt Q62968)
# Assay: Blockade of Nav1.8 channel in rat dorsal root ganglion neurons assessed as inhibition of TTX-R current at 0.3 uM by whole cell patch clamp technique
# Type: tissue-based
# Conditions: not given
# In short: as §2
row,inhibition [%],SMILES
1,50,O=C(c1ccc(-c2ccc(Cl)cc2)o1)N1CCN(C2CCCCC2)CC1

# Molecular target: Sodium channel protein type 10 subunit alpha (Mus musculus, UniProt Q6QIY3)
# Assay: Inhibition of mouse recombinant Nav1.8 channel expressed in HEK293 cells by isotopic efflux assay
# Type: cell-based
# Conditions: not given
row,IC50 [nM],SMILES
1,1000,O=C(c1ccc(-c2ccc(Cl)cc2)o1)N1CCN(C2CCCCC2)CC1

# Molecular target: T1, Sodium channel protein type 10 subunit alpha
# Assay: Inhibition of human recombinant Nav1.8 channel expressed in HEK293 cells at 0.1 uM by whole cell voltage clamp technique
# Type: cell-based
# Conditions: not given
# In short: as §1
# Target sequence in this assay (Q9Y5Y9 whole entry, looked up): as above
row,inhibition [%],SMILES
1,22,O=C(c1ccc(-c2cccc(Cl)c2)o1)N1CCN(C2CCCCC2)CC1
2,39,O=C(c1ccc(-c2ccc(Oc3ccccc3)cc2)o1)N1CCNCC1

# System: not listed separately
# Assay: Plasma clearance in Sprague-Dawley rat at 10 mg/kg
# Type: ADME, organism-based
# Parameters: dose 10 mg/kg
# Conditions: not given
# In short: as §4
row,SMILES,clearance [mL/min/kg]
1,Nc1nnc(-c2cccc(Cl)c2Cl)c(N)n1 [LAMOTRIGINE],1
2,O=C(c1ccc(-c2ccc(Cl)cc2)o1)N1CCN(C2CCCCC2)CC1,45

# System: not listed separately
# Assay: Cmax in Sprague-Dawley rat at 10 mg/kg, po
# Type: ADME, organism-based
# Parameters: dose 10 mg/kg, route oral
# Conditions: in vivo
# In short: as §4
row,SMILES,Cmax [ng/mL]
1,Nc1nnc(-c2cccc(Cl)c2Cl)c(N)n1 [LAMOTRIGINE],3500
2,O=C(c1ccc(-c2ccc(Cl)cc2)o1)N1CCN(C2CCCCC2)CC1,470

# Molecular target: Sodium channel protein type 10 subunit alpha (Rattus norvegicus, UniProt Q62968)
# Assay: Blockade of Nav1.8 channel in rat dorsal root ganglion neurons assessed as inhibition of TTX-R current by whole cell patch clamp technique
# Type: tissue-based
# Conditions: not given
# In short: as §2
# Sequence of Sodium channel protein type 10 subunit alpha (Rattus norvegicus, UniProt Q62968) (Q62968 whole entry): as the sequence (Q62968 whole entry, looked up) above
row,SMILES,IC50 [µM]
1,Nc1nnc(-c2cccc(Cl)c2Cl)c(N)n1 [LAMOTRIGINE],25
2,O=C(c1ccc(-c2ccc(Cl)cc2)o1)N1CCN(C2CCCCC2)CC1,0.39

# Molecular target: Sodium channel protein type 5 subunit alpha (Homo sapiens, UniProt Q14524)
# Assay: Inhibition of human recombinant Nav1.5 channel expressed in HEK293 cells by whole cell voltage clamp technique
# Type: cell-based
# Conditions: not given
# In short: as §3
row,SMILES,IC50 [µM]
1,Nc1nnc(-c2cccc(Cl)c2Cl)c(N)n1 [LAMOTRIGINE],62
2,O=C(c1ccc(-c2ccc(Cl)cc2)o1)N1CCN(C2CCCCC2)CC1,2.3
